Reference: the M2OR odorant receptor database

Assays:
Details in all cases: stereoisomer not certain
OR5B17 (Homo sapiens) = target: T1, OR5B17 (Homo sapiens) (UniProt Q8NGF7)
T1 sequence (whole entry): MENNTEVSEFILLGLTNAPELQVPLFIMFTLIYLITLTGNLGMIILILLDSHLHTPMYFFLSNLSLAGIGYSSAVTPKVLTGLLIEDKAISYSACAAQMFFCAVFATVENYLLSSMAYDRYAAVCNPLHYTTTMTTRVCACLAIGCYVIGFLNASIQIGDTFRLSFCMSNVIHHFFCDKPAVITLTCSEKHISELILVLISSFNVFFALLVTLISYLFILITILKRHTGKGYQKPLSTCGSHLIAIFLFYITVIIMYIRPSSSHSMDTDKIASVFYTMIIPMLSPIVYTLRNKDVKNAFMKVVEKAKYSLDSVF
Method in brief: (§1)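 Each receptor–molecule pair is labelled responsive or non-responsive (inactive) according to whether the original authors judged the measured signal statistically different from baseline. The data were taken from the main text and supplementary material of published papers and checked for typos and inconsistencies. Assay methods differed by source, with transient luciferase assays in mammalian cell lines being common.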

OR5B2 (Homo sapiens) = OR5B2 (Homo sapiens) (UniProt Q96R09)
Chain of OR5B2 (Homo sapiens) (Q96R09 whole entry): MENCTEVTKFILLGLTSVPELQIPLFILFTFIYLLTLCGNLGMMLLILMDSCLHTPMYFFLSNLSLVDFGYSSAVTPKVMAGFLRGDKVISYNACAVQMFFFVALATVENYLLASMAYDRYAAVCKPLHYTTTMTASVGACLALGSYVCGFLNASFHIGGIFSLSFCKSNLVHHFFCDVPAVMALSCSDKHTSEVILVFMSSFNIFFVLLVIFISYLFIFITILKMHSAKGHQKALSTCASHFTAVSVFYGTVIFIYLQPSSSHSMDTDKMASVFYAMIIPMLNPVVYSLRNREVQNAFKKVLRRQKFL
Method in brief: as §1

OR5B21 (Homo sapiens) = OR5B21 (Homo sapiens) (UniProt A6NL26)
Chain of OR5B21 (Homo sapiens) (A6NL26 whole entry): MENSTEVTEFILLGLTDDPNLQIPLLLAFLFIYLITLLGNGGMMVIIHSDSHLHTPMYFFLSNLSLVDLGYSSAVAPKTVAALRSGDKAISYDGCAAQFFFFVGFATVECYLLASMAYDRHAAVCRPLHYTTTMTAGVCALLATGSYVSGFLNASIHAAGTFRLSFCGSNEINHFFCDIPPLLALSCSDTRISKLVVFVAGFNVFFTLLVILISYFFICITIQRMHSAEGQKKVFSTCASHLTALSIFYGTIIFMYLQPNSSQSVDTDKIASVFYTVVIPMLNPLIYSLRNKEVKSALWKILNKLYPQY
Method in brief: as §1

OR5B3 (Homo sapiens) = OR5B3 (Homo sapiens) (UniProt Q8NH48)
Chain of OR5B3 (Homo sapiens) (Q8NH48 whole entry): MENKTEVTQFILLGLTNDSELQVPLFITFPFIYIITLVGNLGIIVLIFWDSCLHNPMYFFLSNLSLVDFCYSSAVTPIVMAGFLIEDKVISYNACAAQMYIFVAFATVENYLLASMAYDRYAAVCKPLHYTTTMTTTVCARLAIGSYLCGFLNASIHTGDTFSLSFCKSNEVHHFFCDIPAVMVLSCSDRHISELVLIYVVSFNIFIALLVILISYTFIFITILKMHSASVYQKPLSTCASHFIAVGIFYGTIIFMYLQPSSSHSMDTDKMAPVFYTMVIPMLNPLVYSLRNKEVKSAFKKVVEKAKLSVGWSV
Method in brief: as §1

OR5C1 (Homo sapiens) = OR5C1 (Homo sapiens) (UniProt Q8NGR4)
Chain of OR5C1 (Homo sapiens) (Q8NGR4 whole entry): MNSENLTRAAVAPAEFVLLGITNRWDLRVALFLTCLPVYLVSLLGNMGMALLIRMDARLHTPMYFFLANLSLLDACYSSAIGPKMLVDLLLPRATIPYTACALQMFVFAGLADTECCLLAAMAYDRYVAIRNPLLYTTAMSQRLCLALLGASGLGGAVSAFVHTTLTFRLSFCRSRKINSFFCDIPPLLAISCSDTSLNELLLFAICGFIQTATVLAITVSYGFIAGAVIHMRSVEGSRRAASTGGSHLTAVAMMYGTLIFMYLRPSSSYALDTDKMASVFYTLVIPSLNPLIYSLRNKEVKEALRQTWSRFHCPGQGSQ
Method in brief: as §1

OR5B2 E6D = tested on: OR5B2 E6D
Chain of OR5B2 E6D (as listed by the source): as the sequence (Q96R09 whole entry) above, with E6D counted along it
Method in brief: as §1

OR5B3 I198V G247A = tested on: OR5B3 I198V G247A
Method in brief: as §1

OR5BC C141R = tested on: OR5BC C141R
Chain of OR5BC C141R (as listed by the source, stated change not applied): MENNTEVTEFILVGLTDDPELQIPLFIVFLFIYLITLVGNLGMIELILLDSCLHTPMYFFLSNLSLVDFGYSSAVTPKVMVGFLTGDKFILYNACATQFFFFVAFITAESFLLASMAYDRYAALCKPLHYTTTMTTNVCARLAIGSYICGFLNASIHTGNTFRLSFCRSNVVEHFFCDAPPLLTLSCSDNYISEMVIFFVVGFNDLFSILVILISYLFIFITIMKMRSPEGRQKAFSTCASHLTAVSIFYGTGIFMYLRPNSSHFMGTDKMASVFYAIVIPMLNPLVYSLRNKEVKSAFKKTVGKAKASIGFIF
Method in brief: as §1

OR5BH L80I I85M = tested on: OR5BH L80I I85M
Method in brief: as §1

OR5BH L80I = tested on: OR5BH L80I
Chain of OR5BH L80I (as listed by the source, stated change not applied): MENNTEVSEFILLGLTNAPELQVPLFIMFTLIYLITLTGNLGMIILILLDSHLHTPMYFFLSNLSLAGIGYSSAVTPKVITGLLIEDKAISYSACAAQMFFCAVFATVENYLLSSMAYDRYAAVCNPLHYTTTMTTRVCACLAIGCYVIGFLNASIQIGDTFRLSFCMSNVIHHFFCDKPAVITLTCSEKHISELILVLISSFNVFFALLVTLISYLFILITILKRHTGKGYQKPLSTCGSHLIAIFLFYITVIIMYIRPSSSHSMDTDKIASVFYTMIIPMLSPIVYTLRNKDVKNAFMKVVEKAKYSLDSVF
Method in brief: as §1

Measured: odorant receptor agonist call;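 also: active if original authors judged signal statistically different from baseline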

O=Cc1ccccc1
inactive: OR5B17 (Homo sapiens)

Cc1c([N+](=O)[O-])c(C)c([N+](=O)[O-])c(C(C)(C)C)c1[N+](=O)[O-]
inactive: OR5B17 (Homo sapiens) | OR5B2 (Homo sapiens) | OR5B21 (Homo sapiens) | OR5B3 (Homo sapiens) | OR5C1 (Homo sapiens)

C=CCc1ccc(OC)cc1
inactive: OR5B17 (Homo sapiens)

O=CC=Cc1ccccc1
inactive: OR5B17 (Homo sapiens)

C=CCOC(=O)Cc1ccccc1
inactive: OR5B17 (Homo sapiens) | OR5B2 (Homo sapiens) | OR5B2 E6D | OR5B21 (Homo sapiens) | OR5B3 (Homo sapiens) | OR5B3 I198V G247A | OR5BC C141R | OR5BH L80I I85M | OR5BH L80I | OR5C1 (Homo sapiens)
